From ChEMBL document CHEMBL1152820, “Plasmid-encoded ACC-4, an extended-spectrum cephalosporinase variant from Escherichia coli” (Antimicrob Agents Chemother, 2007)
In brackets after ≈: the same amount, converted by molar mass.

B1: Beta-lactamase ACC-4 (Escherichia coli), A4ZYU9 (protein)
chain: MQNTLKLLSVITCLAATVQGALAANIDESKIKDTVDDLIQPLMQKNNIPGMSVAVTVNGKNYIYNYGLAAKQPQQPVTENTLFEVGSLSKTFAATLASYAQVSGKLSLDQSVSHYVPELRGSSFDHVSVLNVGTHTSGLQLFMPEDIKNTTQLMAYLKAWKPADAAGTHRVYSNIGTGLLGMIAAKSLGVSYEDAIEKTLLPQLGMHHSYLKVPADQMENYAWGYNKKDEPVHGNMEILGNEAYGIKTTSSDLLRYVQANMGQLKLDANAKMQQALTATHTGYFKSGEITQDLMWEQLPYPVSLPNLLTGNDMAMTKSVATPIVPPLPPQENVWINKTGSTNGFGAYIAFVPAKKMGIVMLANKNYSIDQRVTVAYKILSSLEGNK

These molecules were tested on Escherichia coli (assay: Antimicrobial activity against Escherichia coli MC4100 harboring pA-acc1 plasmid by agar dilution technique).
Format: functional
Work on `CCN1CCN(C(=O)N[C@@H](C(=O)N[C@@H]2C(=O)N3[C@@H]2SC(C)(C)[C@@H]3C(=O)O)c2ccccc2)C(=O)C1=O` [PIPERACILLIN] yielded an MIC of 64 µg/mL (≈ 124 µM).

Each molecule was assayed against T1, Beta-lactamase ACC-4 (Escherichia coli, UniProt A4ZYU9) (assay: Inhibition of Escherichia coli beta-lactamase ACC4).
T1 sequence (A4ZYU9 whole entry): B1 chain
Method in brief: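 ACC-4 from mid-log E. coli(pS18-d): sonicated, ultracentrifuged, Q-Sepharose flowthrough then S-Sepharose (0–0.6 M NaCl gradient, phosphate pH 6.8), >95% pure by SDS-PAGE.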
`C[C@]1(/C=C\C#N)[C@H](C(=O)O)N2C(=O)C[C@H]2S1(=O)=O` showed an IC50 of 10.3 µM. `Cc1onc(-c2ccccc2Cl)c1C(=O)N[C@@H]1C(=O)N2[C@@H]1SC(C)(C)[C@@H]2C(=O)O` [CLOXACILLIN] showed an IC50 of 0.026 µM.

Each molecule was assayed on Escherichia coli (assay: Antimicrobial activity against Escherichia coli MC4100 harboring pACYC184 plasmid by agar dilution technique).
Format: functional
Molecule `CCN1CCN(C(=O)N[C@@H](C(=O)N[C@@H]2C(=O)N3[C@@H]2SC(C)(C)[C@@H]3C(=O)O)c2ccccc2)C(=O)C1=O` [PIPERACILLIN] has an MIC of 0.5 µg/mL (≈ 0.966 µM).

The molecules below were run on CO/N=C(\C(=O)N[C@@H]1C(=O)N2C(C(=O)O)=C(COC(C)=O)CS[C@H]12)c1csc(N)n1 (assay: (§1) Ratio of Kcat to Km for Escherichia coli beta-lactamase ACC4 by UV spectrophotometry).
Method in brief: (§2)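 ACC-4 purified from E. coli carrying pS18-d, grown to mid-log in broth with 100 μg/ml ampicillin. Sonicated, then Q-Sepharose and S-Sepharose chromatography (NaCl 0 to 0.6 M, phosphate pH 6.8), >95% pure. Substrate hydrolysis at 30°C, pH 7.0, followed by UV spectrophotometry. kcat and Km are means of four independent measurements.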
With B1 the kcat/Km was 290000 M⁻¹ s⁻¹.

Each molecule was assayed on CO/N=C(\C(=O)N[C@@H]1C(=O)N2C(C(=O)[O-])=C(C[N+]3(C)CCCC3)CS[C@H]12)c1csc(N)n1 (assay: as §1).
Method in brief: as §2
For B1, the kcat/Km was 2000 M⁻¹ s⁻¹.

What follows are molecules tested on CCN1CCN(C(=O)N[C@@H](C(=O)N[C@@H]2C(=O)N3[C@@H]2SC(C)(C)[C@@H]3C(=O)O)c2ccccc2)C(=O)C1=O (assay: as §1).
Method in brief: as §2
Work on B1 yielded a kcat/Km of 120000 M⁻¹ s⁻¹.

The molecules below were run on CC(C)(O/N=C(\C(=O)N[C@@H]1C(=O)N2C(C(=O)[O-])=C(C[n+]3ccccc3)CS[C@H]12)c1csc(N)n1)C(=O)O (assay: as §1).
Method in brief: as §2
Molecule B1 has a kcat/Km of 100000 M⁻¹ s⁻¹.

The molecules below were run on CC(=O)OCC1=C(C(=O)O)N2C(=O)[C@@H](NC(=O)Cc3cccs3)[C@H]2SC1 (assay: as §1).
Method in brief: as §2
Molecule B1 has a kcat/Km of 3.2e+06 M⁻¹ s⁻¹.

The molecules below were run on CC1(C)S[C@@H]2[C@H](NC(=O)Cc3ccccc3)C(=O)N2[C@H]1C(=O)O (assay: as §1).
Method in brief: as §2
For B1, the kcat/Km was 160000 M⁻¹ s⁻¹.

Each molecule was assayed on Hafnia alvei (assay: Activity of Hafnia alvei beta-lactamase ACC-1 assessed as nmol of compound hydrolysis per ug of protein).
`CCN1CCN(C(=O)N[C@@H](C(=O)N[C@@H]2C(=O)N3[C@@H]2SC(C)(C)[C@@H]3C(=O)O)c2ccccc2)C(=O)C1=O` [PIPERACILLIN] was tested, and the Vmax was 0.17 nmol/min/µg.

Each molecule was assayed on Hafnia alvei (assay: Activity of Hafnia alvei beta-lactamase ACC-1).
`CCN1CCN(C(=O)N[C@@H](C(=O)N[C@@H]2C(=O)N3[C@@H]2SC(C)(C)[C@@H]3C(=O)O)c2ccccc2)C(=O)C1=O` [PIPERACILLIN] was tested, and the Km was 1.4 µM.

What follows are molecules tested on Escherichia coli (assay: Antimicrobial activity against Escherichia coli MC4100 harboring pBCSK plasmid by agar dilution technique).
Format: functional
With `CCN1CCN(C(=O)N[C@@H](C(=O)N[C@@H]2C(=O)N3[C@@H]2SC(C)(C)[C@@H]3C(=O)O)c2ccccc2)C(=O)C1=O` [PIPERACILLIN] the MIC was 0.5 µg/mL (≈ 0.966 µM).

What follows are molecules tested on Escherichia coli (assay: Antimicrobial activity against Escherichia coli MC4100 harboring pB-acc4 plasmid by agar dilution technique).
Format: functional
For `CCN1CCN(C(=O)N[C@@H](C(=O)N[C@@H]2C(=O)N3[C@@H]2SC(C)(C)[C@@H]3C(=O)O)c2ccccc2)C(=O)C1=O` [PIPERACILLIN], the MIC was 128 µg/mL (≈ 247 µM).

The molecules below were run on CO/N=C(\C(=O)N[C@@H]1C(=O)N2C(C(=O)O)=C(COC(C)=O)CS[C@H]12)c1csc(N)n1 (assay: (§3) Activity of Escherichia coli beta-lactamase ACC4 by UV spectrophotometry).
Method in brief: as §2
B1 gave a Km of 9.4 µM and a kcat of 2.7 s⁻¹.

What follows are molecules tested on CO/N=C(\C(=O)N[C@@H]1C(=O)N2C(C(=O)[O-])=C(C[N+]3(C)CCCC3)CS[C@H]12)c1csc(N)n1 (assay: as §3).
Method in brief: as §2
Molecule B1 has a Km of 73 µM and a kcat of 0.14 s⁻¹.

Each molecule was assayed on CO[C@@]1(NC(=O)Cc2cccs2)C(=O)N2C(C(=O)O)=C(COC(N)=O)CS[C@@H]21 (assay: as §3).
Method in brief: as §2
B1 gave a kcat of less than 0.01 s⁻¹.

These molecules were tested on CCN1CCN(C(=O)N[C@@H](C(=O)N[C@@H]2C(=O)N3[C@@H]2SC(C)(C)[C@@H]3C(=O)O)c2ccccc2)C(=O)C1=O (assay: as §3).
Method in brief: as §2
B1 was tested, and the Km was 1.1 µM and the kcat was 0.13 s⁻¹.

The molecules below were run on CC(C)(O/N=C(\C(=O)N[C@@H]1C(=O)N2C(C(=O)[O-])=C(C[n+]3ccccc3)CS[C@H]12)c1csc(N)n1)C(=O)O (assay: as §3).
Method in brief: as §2
With B1 the Km was 15 µM and the kcat was 1.5 s⁻¹.

What follows are molecules tested on CC(=O)OCC1=C(C(=O)O)N2C(=O)[C@@H](NC(=O)Cc3cccs3)[C@H]2SC1 (assay: as §3).
Method in brief: as §2
In the case of B1, the Km is reported as 30 µM and the kcat is reported as 96 s⁻¹.

What follows are molecules tested on CC1(C)S[C@@H]2[C@H](NC(=O)Cc3ccccc3)C(=O)N2[C@H]1C(=O)O (assay: as §3).
Method in brief: as §2
For B1, the Km was 3.8 µM and the kcat was 0.59 s⁻¹.

These molecules were tested on Hafnia alvei (assay: Ratio of Vmax to Km for Hafnia alvei beta-lactamase ACC-1).
`CCN1CCN(C(=O)N[C@@H](C(=O)N[C@@H]2C(=O)N3[C@@H]2SC(C)(C)[C@@H]3C(=O)O)c2ccccc2)C(=O)C1=O` [PIPERACILLIN] gave a Vmax/Km of 0.12.

What follows are molecules tested on Escherichia coli (assay: Antimicrobial activity against Escherichia coli MC4100 harboring pB-acc1 plasmid by agar dilution technique).
Format: functional
Work on `CCN1CCN(C(=O)N[C@@H](C(=O)N[C@@H]2C(=O)N3[C@@H]2SC(C)(C)[C@@H]3C(=O)O)c2ccccc2)C(=O)C1=O` [PIPERACILLIN] yielded an MIC of 256 µg/mL (≈ 495 µM).

The molecules below were run on Escherichia coli (assay: Antimicrobial activity against Escherichia coli MC4100 harboring pA-acc4 plasmid by agar dilution technique).
Format: functional
`CCN1CCN(C(=O)N[C@@H](C(=O)N[C@@H]2C(=O)N3[C@@H]2SC(C)(C)[C@@H]3C(=O)O)c2ccccc2)C(=O)C1=O` [PIPERACILLIN] was tested, and the MIC was 32 µg/mL (≈ 61.8 µM).
